Format in all cases: cell-based, Oocyte
Assay [1] deals with T1, Gamma-aminobutyric acid receptor subunit alpha-1/ beta-1 (Homo sapiens, UniProt P14867+P18505).
T1 sequence (P14867 whole entry): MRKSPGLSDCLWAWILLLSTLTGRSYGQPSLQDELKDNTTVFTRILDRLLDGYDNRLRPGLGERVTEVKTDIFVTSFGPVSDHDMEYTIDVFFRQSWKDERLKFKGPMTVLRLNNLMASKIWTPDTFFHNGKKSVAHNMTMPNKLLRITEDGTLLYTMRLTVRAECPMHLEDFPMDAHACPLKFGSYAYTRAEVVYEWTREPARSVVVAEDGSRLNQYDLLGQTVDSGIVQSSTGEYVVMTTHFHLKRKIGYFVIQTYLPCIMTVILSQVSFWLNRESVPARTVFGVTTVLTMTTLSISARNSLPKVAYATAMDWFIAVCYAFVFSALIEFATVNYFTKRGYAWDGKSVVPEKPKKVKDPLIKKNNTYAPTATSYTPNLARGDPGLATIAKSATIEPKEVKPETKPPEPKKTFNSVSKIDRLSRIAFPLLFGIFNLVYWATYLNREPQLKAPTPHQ
T1 sequence (P18505 whole entry): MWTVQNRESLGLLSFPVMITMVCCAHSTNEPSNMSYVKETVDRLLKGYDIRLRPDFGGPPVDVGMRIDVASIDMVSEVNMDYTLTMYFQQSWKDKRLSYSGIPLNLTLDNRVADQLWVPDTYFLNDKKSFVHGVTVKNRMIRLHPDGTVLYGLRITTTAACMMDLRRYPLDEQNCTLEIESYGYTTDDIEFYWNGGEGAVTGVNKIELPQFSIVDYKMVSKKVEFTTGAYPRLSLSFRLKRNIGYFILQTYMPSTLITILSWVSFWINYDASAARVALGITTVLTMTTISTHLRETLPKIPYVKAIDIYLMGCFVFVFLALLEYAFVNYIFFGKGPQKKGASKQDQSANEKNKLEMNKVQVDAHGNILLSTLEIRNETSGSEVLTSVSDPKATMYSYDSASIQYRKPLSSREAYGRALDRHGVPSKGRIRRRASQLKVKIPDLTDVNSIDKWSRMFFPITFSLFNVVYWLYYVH
Description: Modulation of GABA Aalpha1beta1 receptor expressed in Xenopus laevis oocytes assessed as potentiation of GABA-induced chloride current at holding potential -70 mV by two-microelectrode voltage clamp technique. An outline of the steps: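 Stage V–VI Xenopus oocytes were injected with subunit cRNAs, with α1 and β1 mixed 3:1 for α1β1, and kept at +18 °C in modified ND96 at pH 7.4. Two-electrode voltage clamp was run at -70 mV and ambient temperature. Test GABA gave 3–7% of maximal current, set for each oocyte. Enhancement was (I(GABA+compound)/IGABA) − 1. EC50 came from a Hill fit. DMSO (max 0.3%) was matched in controls.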

The target of assay [2] is T2, Gamma-aminobutyric acid receptor subunit alpha-3/ beta-2 (Homo sapiens, UniProt P34903+P47870).
T2 sequence (P47870 whole entry): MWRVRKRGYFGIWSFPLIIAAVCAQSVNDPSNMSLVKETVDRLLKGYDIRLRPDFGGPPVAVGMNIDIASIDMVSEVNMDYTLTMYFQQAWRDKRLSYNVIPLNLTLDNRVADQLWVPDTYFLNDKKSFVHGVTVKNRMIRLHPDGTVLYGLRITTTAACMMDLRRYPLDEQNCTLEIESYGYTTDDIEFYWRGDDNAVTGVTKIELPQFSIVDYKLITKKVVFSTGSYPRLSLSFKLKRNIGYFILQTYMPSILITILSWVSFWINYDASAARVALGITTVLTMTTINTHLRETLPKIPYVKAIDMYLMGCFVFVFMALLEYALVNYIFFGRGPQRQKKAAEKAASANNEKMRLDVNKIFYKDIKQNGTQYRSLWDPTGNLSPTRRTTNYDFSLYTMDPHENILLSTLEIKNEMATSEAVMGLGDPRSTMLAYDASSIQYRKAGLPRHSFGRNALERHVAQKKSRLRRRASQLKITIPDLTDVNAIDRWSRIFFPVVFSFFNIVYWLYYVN
T2 sequence (P34903 whole entry): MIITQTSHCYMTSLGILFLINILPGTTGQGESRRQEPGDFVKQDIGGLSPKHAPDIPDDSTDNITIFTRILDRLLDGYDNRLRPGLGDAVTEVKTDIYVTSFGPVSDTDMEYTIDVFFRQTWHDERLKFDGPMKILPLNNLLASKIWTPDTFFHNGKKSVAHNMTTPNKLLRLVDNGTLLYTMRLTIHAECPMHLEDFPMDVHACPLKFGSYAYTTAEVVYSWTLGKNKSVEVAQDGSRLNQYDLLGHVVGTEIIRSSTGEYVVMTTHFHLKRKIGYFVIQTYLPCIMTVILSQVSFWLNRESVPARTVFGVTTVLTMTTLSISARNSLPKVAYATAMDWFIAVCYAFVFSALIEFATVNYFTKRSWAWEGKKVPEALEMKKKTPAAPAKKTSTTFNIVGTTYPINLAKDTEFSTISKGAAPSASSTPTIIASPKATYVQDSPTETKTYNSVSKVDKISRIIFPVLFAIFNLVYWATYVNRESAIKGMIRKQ
Description: Modulation of GABA Aalpha3beta2 receptor expressed in Xenopus laevis oocytes assessed as potentiation of GABA-induced chloride current at holding potential -70 mV by two-microelectrode voltage clamp technique. In outline:
(§1)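 Stage V–VI Xenopus oocytes, defolliculated with 2 mg/mL collagenase, injected with α(1, 2, 3 or 5) and β2 cRNAs mixed 1:1, then kept at 18 °C in ND96 (pH 7.4). Enhancement = I(GABA+compound)/IGABA − 1. Curves were Hill-fitted for EC50. Bath DMSO was at most 0.3%, matched in controls.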

Assay [3] addresses T3, Gamma-aminobutyric acid receptor subunit alpha-5/beta-2 (Homo sapiens, UniProt P31644+P47870).
T3 sequence (P47870 whole entry): T2 sequence (P47870 whole entry)
T3 sequence (P31644 whole entry): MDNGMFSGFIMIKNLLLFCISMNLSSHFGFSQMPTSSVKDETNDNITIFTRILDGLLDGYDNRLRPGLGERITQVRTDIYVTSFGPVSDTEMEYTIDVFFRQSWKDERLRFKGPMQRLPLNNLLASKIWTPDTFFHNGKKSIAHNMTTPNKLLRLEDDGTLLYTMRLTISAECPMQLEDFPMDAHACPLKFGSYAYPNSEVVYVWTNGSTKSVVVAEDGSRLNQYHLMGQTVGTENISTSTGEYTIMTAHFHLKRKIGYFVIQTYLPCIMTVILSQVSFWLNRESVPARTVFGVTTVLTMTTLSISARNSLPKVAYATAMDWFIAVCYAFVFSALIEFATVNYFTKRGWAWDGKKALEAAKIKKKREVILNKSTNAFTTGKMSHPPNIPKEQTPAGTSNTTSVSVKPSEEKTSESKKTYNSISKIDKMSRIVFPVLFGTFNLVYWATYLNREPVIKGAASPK
Put plainly: Modulation of GABA Aalpha5beta2 receptor expressed in Xenopus laevis oocytes assessed as potentiation of GABA-induced chloride current at holding potential -70 mV by two-microelectrode voltage clamp technique. An outline of the steps: as §1

From ChEMBL document CHEMBL1811845, “Modulation of GABAA-receptors by honokiol and derivatives: subtype selectivity and structure-activity relationship” (J Med Chem, 2011) come the findings set out here.

In general, EC50 refers to the concentration at which the effect is half-maximal.

For `C=CCc1ccc(O)c(-c2ccc(O)c(CC=C)c2)c1` [HONOKIOL], the EC50 in assay [1] stood at 57 µM; in assay [2] it was 52.4 µM; in assay [3], 23.4 µM.
